Data as given in ChEMBL document CHEMBL1145480, “Horizontal gene transfer of ftsI, encoding penicillin-binding protein 3, in Haemophilus influenzae” (2007).
≈ marks a conversion by molar mass, not a printed value.

Experiments:
Type in all cases: functional
Aggregatibacter segnis = test: Antibacterial activity against Haemophilus segnis ATCC 33393 by broth microdilution method
Haemophilus influenzae [1] = test: Antibacterial activity against Haemophilus influenzae MSC02104 by broth microdilution method
Haemophilus influenzae [2] = test: Antibacterial activity against Haemophilus influenzae MSC02022 by broth microdilution method
Method in brief: (§1)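 MICs were determined by broth dilution following CLSI guidelines (approved standard M7-A7). The agents were rifampin, cefdinir and fosfomycin. Strains were routinely grown on chocolate II agar or in brain heart infusion broth with 2% defibrinated, lysed horse blood plus 15 μg/ml β-NAD+.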

Haemophilus influenzae [3] = test: Antibacterial activity against rifampin-resistant Haemophilus influenzae RdRIF by broth microdilution method; method in brief: as §1
Haemophilus influenzae [4] = test: Antibacterial activity against Haemophilus influenzae MSC01869 by broth microdilution method; method in brief: as §1
Haemophilus influenzae [5] = test: Antibacterial activity against Haemophilus influenzae MSC07169 by broth microdilution method; method in brief: as §1
Haemophilus haemolyticus [6] = test: Antibacterial activity against Haemophilus haemolyticus MSC07286 by broth microdilution method
Haemophilus influenzae [7] = test: Antibacterial activity against Haemophilus influenzae MSC06647 by broth microdilution method; method in brief: as §1
Haemophilus influenzae [8] = test: Antibacterial activity against Haemophilus influenzae MSC01855 by broth microdilution method; method in brief: as §1
Haemophilus influenzae [9] = test: Antibacterial activity against Haemophilus influenzae MSC01363 by broth microdilution method; method in brief: as §1
[10] = tested on: Haemophilus parainfluenzae; test: Antibacterial activity against Haemophilus parainfluenzae ATCC 33392 by broth microdilution method
[11] = tested on: Aggregatibacter aphrophilus; test: Antibacterial activity against Haemophilus aphrophilus ATCC 33389 by broth microdilution method
Haemophilus influenzae [12] = test: Antibacterial activity against Haemophilus influenzae MSC07771 by broth microdilution method; method in brief: as §1
Haemophilus influenzae [13] = test: Antibacterial activity against Haemophilus influenzae MSC06651 by broth microdilution method; method in brief: as §1
Haemophilus influenzae [14] = test: Antibacterial activity against Haemophilus influenzae MSC06663 by broth microdilution method; method in brief: as §1
Haemophilus influenzae [15] = test: Antibacterial activity against Haemophilus influenzae MSC07237 by broth microdilution method; method in brief: as §1
Haemophilus influenzae [16] = test: Antibacterial activity against Haemophilus influenzae MSC01400 by broth microdilution method; method in brief: as §1
Haemophilus influenzae [17] = test: Antibacterial activity against Haemophilus influenzae MSC02070 by broth microdilution method; method in brief: as §1
Haemophilus haemolyticus [18] = test: Antibacterial activity against Haemophilus haemolyticus ATCC 33390 by broth microdilution method
[19] = tested on: Haemophilus parahaemolyticus; test: Antibacterial activity against Haemophilus parahaemolyticus ATCC 10014 by broth microdilution method
[20] = tested on: Aggregatibacter aphrophilus; test: Antibacterial activity against Haemophilus paraphrophilus ATCC 29241 by broth microdilution method
Haemophilus influenzae [21] = test: Antibacterial activity against Haemophilus influenzae MSC02149 by broth microdilution method; method in brief: as §1
Haemophilus influenzae [22] = test: Antibacterial activity against Haemophilus influenzae MSC01432 by broth microdilution method; method in brief: as §1
[23] = tested on: Haemophilus paraphrohaemolyticus; test: Antibacterial activity against Haemophilus paraphrohaemolyticus ATCC 29237 by broth microdilution method
Haemophilus influenzae [24] = test: Antibacterial activity against rifampin and cefdinir-resistant Haemophilus influenzae RdRIF/MSC06651 mutant by broth microdilution method; method in brief: as §1
Haemophilus influenzae [25] = test: Antibacterial activity against rifampin and cefdinir-resistant Haemophilus influenzae RdRIF/MSC06647 mutant by broth microdilution method; method in brief: as §1
Haemophilus influenzae [26] = test: Antibacterial activity against rifampin and cefdinir-resistant Haemophilus influenzae RdRIF/MSC06663 mutant by broth microdilution method; method in brief: as §1
Haemophilus influenzae [27] = test: Antibacterial activity against Haemophilus influenzae Rd by broth microdilution method; method in brief: as §1

SMILES	MIC (Aggregatibacter segnis) [µg/mL]	MIC (Haemophilus influenzae [1]) [µg/mL]	MIC (Haemophilus influenzae [2]) [µg/mL]	MIC (Haemophilus influenzae [3]) [µg/mL]	MIC (Haemophilus influenzae [4]) [µg/mL]	MIC (Haemophilus influenzae [5]) [µg/mL]	MIC (Haemophilus haemolyticus [6]) [µg/mL]	MIC (Haemophilus influenzae [7]) [µg/mL]	MIC (Haemophilus influenzae [8]) [µg/mL]	MIC (Haemophilus influenzae [9]) [µg/mL]	MIC [10] [µg/mL]	MIC [11] [µg/mL]	MIC (Haemophilus influenzae [12]) [µg/mL]	MIC (Haemophilus influenzae [13]) [µg/mL]	MIC (Haemophilus influenzae [14]) [µg/mL]	MIC (Haemophilus influenzae [15]) [µg/mL]	MIC (Haemophilus influenzae [24]) [µg/mL]	MIC (Haemophilus influenzae [25]) [µg/mL]	MIC (Haemophilus influenzae [26]) [µg/mL]	MIC (Haemophilus influenzae [27]) [µg/mL]	also measured
CC1(C)S[C@@H]2[C@H](NC(=O)[C@H](N)c3ccccc3)C(=O)N2[C@H]1C(=O)O [AMPICILLIN]	0.5 (≈ 1.43 µM)	> 64	1 (≈ 2.86 µM)	0.25 (≈ 0.715 µM)	> 64	1 (≈ 2.86 µM)	2 (≈ 5.72 µM)	2 (≈ 5.72 µM)	4 (≈ 11.4 µM)	2 (≈ 5.72 µM)	0.5 (≈ 1.43 µM)	0.5 (≈ 1.43 µM)	2 (≈ 5.72 µM)	2 (≈ 5.72 µM)	1 (≈ 2.86 µM)	4 (≈ 11.4 µM)	–	–	–	–	MIC (Haemophilus influenzae [16]): 8 µg/mL (≈ 22.9 µM); MIC (Haemophilus influenzae [17]): 8 µg/mL (≈ 22.9 µM); MIC (Haemophilus haemolyticus [18]): 0.5 µg/mL (≈ 1.43 µM); MIC [19]: 0.25 µg/mL (≈ 0.715 µM); MIC [20]: 0.25 µg/mL (≈ 0.715 µM); MIC (Haemophilus influenzae [21]): 8 µg/mL (≈ 22.9 µM); MIC (Haemophilus influenzae [22]): 1 µg/mL (≈ 2.86 µM); MIC [23]: 0.25 µg/mL (≈ 0.715 µM)
C=CC1=C(C(=O)O)N2C(=O)[C@@H](NC(=O)/C(=N\O)c3csc(N)n3)[C@H]2SC1 [CEFDINIR]	0.06 (≈ 0.152 µM)	16 (≈ 40.5 µM)	2 (≈ 5.06 µM)	0.25 (≈ 0.632 µM)	8 (≈ 20.2 µM)	1 (≈ 2.53 µM)	2 (≈ 5.06 µM)	1 (≈ 2.53 µM)	8 (≈ 20.2 µM)	1 (≈ 2.53 µM)	0.12 (≈ 0.303 µM)	0.12 (≈ 0.303 µM)	1 (≈ 2.53 µM)	8 (≈ 20.2 µM)	2 (≈ 5.06 µM)	16 (≈ 40.5 µM)	8 (≈ 20.2 µM)	2 (≈ 5.06 µM)	8 (≈ 20.2 µM)	0.25 (≈ 0.632 µM)	MIC (Haemophilus influenzae [16]): 8 µg/mL (≈ 20.2 µM); MIC (Haemophilus influenzae [17]): 8 µg/mL (≈ 20.2 µM); MIC (Haemophilus haemolyticus [18]): 0.12 µg/mL (≈ 0.303 µM); MIC [19]: 0.016 µg/mL (≈ 0.0405 µM); MIC [20]: 0.06 µg/mL (≈ 0.152 µM); MIC (Haemophilus influenzae [21]): 16 µg/mL (≈ 40.5 µM); MIC (Haemophilus influenzae [22]): 2 µg/mL (≈ 5.06 µM); MIC [23]: 0.016 µg/mL (≈ 0.0405 µM)
C[C@@H]1O[C@@H]1P(=O)(O)O [FOSFOMYCIN]	–	–	–	2 (≈ 14.5 µM)	–	–	–	0.12 (≈ 0.869 µM)	–	–	–	–	–	256 (≈ 1850 µM)	0.06 (≈ 0.435 µM)	–	1 (≈ 7.24 µM)	2 (≈ 14.5 µM)	2 (≈ 14.5 µM)	2 (≈ 14.5 µM)	–
CO[C@H]1/C=C/O[C@@]2(C)Oc3c(C)c(O)c4c(O)c(c(/C=N/N5CCN(C)CC5)c(O)c4c3C2=O)NC(=O)/C(C)=C\C=C\[C@H](C)[C@H](O)[C@@H](C)[C@@H](O)[C@@H](C)[C@H](OC(C)=O)[C@@H]1C [RIFAMPIN]	–	–	–	> 128	–	–	–	0.25 (≈ 0.304 µM)	–	–	–	–	–	0.5 (≈ 0.608 µM)	0.5 (≈ 0.608 µM)	–	> 128	> 128	> 128	0.5 (≈ 0.608 µM)	–
